For orientation: pIC50 means the IC50 on a negative log10 scale, so that one unit is a factor of ten.

Each structure is given as a SMILES string. pIC50: −log10 of the molar value. Where only a bound is given, the exact number is not on record here.

Data on 12 compounds can be found in ChEMBL document CHEMBL1153609, “Synthesis and cytotoxic activity of alpha-santonin derivatives” (Eur J Med Chem, 2009).

One experiment has as its system PC-3. Kind of experiment: Cytotoxicity against human PC3 cells after 72 hrs by MTT assay. Format: functional, cell-based. Particulars: PC-3, 72 h. In a few lines: (§1)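 Cells kept in RPMI-1640 with 10% FBS, 2 mM glutamine, penicillin/streptomycin, at 37 °C under 5% CO2. Seeded at 10^5 cells/well (adherent) or 0.5×10^5 cells/well (suspension). After 24 h, compounds in DMSO (0.09–25 μg/mL) added for 72 h; doxorubicin positive control. Medium then replaced with 0.5 mg/mL MTT for 3 h, formazan dissolved in DMSO, absorbance read at 595 nm as % of control; IC50 derived.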
A general note: Tetrazolium assays rely on reduction of a dye to a coloured formazan, in cell work by metabolically active cells.

In a further experiment the test system is OVCAR-8. Description: Cytotoxicity against human OVCAR8 cells after 72 hrs by MTT assay. The class given is functional, cell-based. The note with it: OVCAR-8, 72 h. The essentials: as §1
The next experiment relates to SF-295. Description: Cytotoxicity against human SF295 cells after 72 hrs by MTT assay. The class given is functional, cell-based. The note with it: SF-295, 72 h. In a few lines: as §1
The subject of the next experiment is MDA-MB-435. Kind of experiment: Cytotoxicity against human MDA-MB-435 cells after 72 hrs by MTT assay. The class given is functional, cell-based. Particulars: MDA-MB-435, 72 h. In a few lines: as §1
In another experiment the test system is UACC-257. Kind of experiment: Cytotoxicity against human UACC257 cells after 72 hrs by MTT assay. The class given is functional, cell-based. Particulars: UACC-257, 72 h. The essentials: as §1
For the next experiment, the system named is A549. Kind of experiment: Cytotoxicity against human A549 cells after 72 hrs by MTT assay. The class given is functional, cell-based. Particulars: A549, 72 h. In a few lines: as §1
In another experiment the test system is A704. Kind of experiment: Cytotoxicity against human A704 cells after 72 hrs by MTT assay. The note with it: A704, 72 h. Format: functional, cell-based. In a few lines:
as §1

For the next experiment, the system named is HL-60. Description: Cytotoxicity against human HL60 cells after 72 hrs by MTT assay. Format: functional, cell-based. The note with it: HL-60, 72 h. The essentials: as §1
A further experiment deals with HCT-8. Kind of experiment: Cytotoxicity against human HCT8 cells after 72 hrs by MTT assay. Format: functional, cell-based. The note with it: HCT-8, 72 h. The essentials:
as §1

The next experiment has as its system PBMC. Description: Cytotoxicity against human PBMC cells after 72 hrs by alamar blue assay. Format: cell-based. In a few lines: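 PBMC came from heparinized blood of healthy non-smoking donors and were isolated by Ficoll-Hypaque density gradient. Cultured in RPMI-1640 with 20% FBS, glutamine and antibiotics, with 2% phytohemagglutinin. Plated at 3×10^5 cells/well; after 24 h, compounds in DMSO (0.09–25 μg/mL) added for 72 h; doxorubicin positive control. Resazurin added 24 h before end; absorbance read at 570 and 595 nm as % of control.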
(In general: Resazurin is reduced to fluorescent resorufin, in cell work by metabolically active cells.)

For `C[C@@H]1C(=O)O[C@H]2[C@H]1CC[C@]1(C)C3(C)C(=O)C=CC231` (some centres not stated) [LUMISANTONIN], the pIC50 with PC-3 is 4.18; in the experiment with OVCAR-8 it was 4.30; in the experiment on SF-295, 4.16; in the experiment with MDA-MB-435 it was 4.04; in the experiment with UACC-257, below 4.00; with A549 it was 4.16. The pIC50 with A704 is 4.07; in the experiment on HL-60 it was 4.10; in the experiment on HCT-8 it was 4.23.

With `CC1=C2[C@H]3OC(=O)[C@@H](C)[C@@H]3CC[C@@]2(C)C=CC1=O` [SANTONIN], the pIC50 in the experiment with PC-3, in the experiment on OVCAR-8, in the experiment with SF-295, in the experiment on MDA-MB-435, with UACC-257 and in the experiment with A549 was below 4.00 in each case. Further, the pIC50 in the experiment with A704, with HL-60 and in the experiment with HCT-8 was below 4.00 each time.

For the compound `C=C1C(=O)O[C@@H]2C3=C(C)C(=O)C=C[C@]3(C)CC[C@@H]12`, the pIC50 was 4.88 in the experiment with PC-3; 5.16 with OVCAR-8; 5.57 in the experiment on SF-295; 5.17 with MDA-MB-435; 5.22 in the experiment with UACC-257; 4.87 with A549. For the same compound, the pIC50 in the experiment with A704 was 4.99; with PBMC, 5.49; in the experiment with HL-60, 5.94; in the experiment with HCT-8, 5.53.

Regarding `C=C1C(=O)O[C@H]2[C@H]1CC[C@]1(C)C3(C)C(=O)C=CC231` (some centres not stated), the negative logarithm of the IC50 (pIC50) with PC-3 was 5.29; in the experiment on OVCAR-8 it was 5.41; in the experiment on SF-295 it was 5.67; in the experiment with MDA-MB-435, 5.34; with UACC-257 it was 5.31; in the experiment on A549, 4.84. Moreover, the negative-log IC50 (pIC50) is 5.44 in the experiment on A704, 4.87 with PBMC, 5.64 in the experiment on HL-60 and 5.71 in the experiment on HCT-8.

On to `CC(=O)O[C@]1(C)CC[C@H]2[C@H](C)C(=O)O[C@@H]2C2=C(C)[C@@H](O)C[C@H]21`, for which the negative-log IC50 (pIC50) in the experiment with PC-3, in the experiment on OVCAR-8, with SF-295, in the experiment with MDA-MB-435, in the experiment on UACC-257 and with A549 was below 4.00 in each case. The pIC50 in the experiment on A704, with HL-60 and in the experiment on HCT-8 was below 4.00 throughout.

With `CC(=O)O[C@]1(C)CC[C@H]2[C@H](C)C(=O)O[C@@H]2C2=C(C)C(=O)C[C@H]21`, the negative-log IC50 (pIC50) with PC-3, with OVCAR-8, with SF-295, in the experiment on MDA-MB-435, in the experiment with UACC-257 and in the experiment with A549 was below 4.00 in each case. For the same compound, the negative logarithm of the IC50 (pIC50) in the experiment with A704, in the experiment on HL-60 and with HCT-8 was below 4.00 in each case.

Consider `CC1=C2[C@H]3OC(=O)[C@@H](C)[C@@H]3CC[C@@](C)(O)[C@@H]2C[C@@H]1O`, for which the pIC50 in the experiment on PC-3, with OVCAR-8, with SF-295, with MDA-MB-435, with UACC-257 and in the experiment on A549 was below 4.00 each time. For the same compound, the pIC50 in the experiment on A704, in the experiment on HL-60 and in the experiment with HCT-8 was below 4.00 in each case.

Regarding `CC(C)=C1CC[C@H]2[C@H](C)C(=O)O[C@@H]2/C1=C\CC(=O)O` [ISOFOTOSANTONIC ACID], the negative-log IC50 (pIC50) in the experiment on PC-3, in the experiment with OVCAR-8, in the experiment on SF-295, in the experiment with MDA-MB-435, in the experiment on UACC-257 and with A549 was below 4.00 each time. In addition, the negative logarithm of the IC50 (pIC50) in the experiment on A704, in the experiment with HL-60 and with HCT-8 was below 4.00 throughout.

`C=C1C(=O)O[C@@H]2C3=C(C)C(=O)C[C@H]3[C@](C)(OC(C)=O)CC[C@@H]12`: the pIC50 in the experiment with PC-3 is 4.84; with OVCAR-8, 5.06; in the experiment on SF-295, 5.51; with MDA-MB-435, 5.05; in the experiment with UACC-257, 5.11; with A549, 4.99. The pIC50 in the experiment on A704 was 5.03; with PBMC it was 4.87; with HL-60 it was 5.80; in the experiment on HCT-8, 6.44.

Regarding `COc1cccc2c1C(=O)c1c(O)c3c(c(O)c1C2=O)C[C@@](O)(C(=O)CO)C[C@@H]3O[C@H]1C[C@H](N)[C@H](O)[C@H](C)O1` [DOXORUBICIN], the pIC50 with PC-3 was 5.88; in the experiment with OVCAR-8 it was 6.29; with SF-295, 6.32; in the experiment with MDA-MB-435, 6.02; in the experiment with UACC-257, 6.22; with A549, 6.14. For the same compound, the pIC50 in the experiment on A704 is 5.70; in the experiment on PBMC, 5.75; in the experiment with HL-60, 7.40; in the experiment with HCT-8 it was 7.70.

Consider `CC1=C2[C@H]3OC(=O)[C@](C)([Se]c4ccccc4)[C@@H]3CC[C@@]2(C)C=CC1=O`, for which the pIC50 in the experiment on PC-3, with OVCAR-8, in the experiment on SF-295, in the experiment on MDA-MB-435, in the experiment with UACC-257 and in the experiment on A549 was below 4.00 in each case. Besides, the negative logarithm of the IC50 (pIC50) in the experiment on A704, with HL-60 and in the experiment with HCT-8 was below 4.00 throughout.

Consider `CC1=C2[C@H]3OC(=O)[C@@H](C)[C@@H]3CC[C@@](C)(O)[C@@H]2CC1=O`, for which the pIC50 in the experiment with PC-3, in the experiment with OVCAR-8, in the experiment with SF-295, with MDA-MB-435, in the experiment with UACC-257 and in the experiment with A549 was below 4.00 each time. Further, the negative logarithm of the IC50 (pIC50) with A704, with HL-60 and with HCT-8 was below 4.00 throughout.
